# From publication PMC9119696 (Nature chemical biology, 2021)
# Tests used:
# [1] = tested on: Pin1; test: Live cell competition pulldown; format: cell-based
# Procedure, shortened: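 2.5 million cells per 10-cm plate, dosed next day with DMSO or test compound (5 h, or as indicated). Cells washed in cold PBS, scraped and lysed in HEPES pH 7.4/NP-40 buffer with TCEP. Lysate (500 µg) incubated with desthiobiotin probe (1 µM, 1 h, 4 °C), then streptavidin agarose (1.5 h, 4 °C). Pin1 pulldown detected by immunoblot.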
# [2] = Hepatic microsome stability; format: in vitro ADME, mouse; conditions: 1 μM, 1 mg ml^−1 microsomes, NADPH
# Procedure, shortened: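 Test compound (1 µM) incubated with hepatic microsomes (1 mg ml-1) in 100 mM KPi, pH 7.4. Reaction started by adding 1 mM NADPH.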
# [3] = Mouse pharmacokinetic profiling; format: in vivo; conditions: oral 10 mg kg^–1, three mice
# [4] = tested on: Pin1 Cys113; test: CITe-Id chemoproteomic cysteine profiling; format: cell-based; conditions: PATU-8988T cells, 100, 500, 1,000 nM, 5 h
# Procedure, shortened: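 Live PATU-8988T cells exposed to test compound at 100, 500 or 1,000 nM for 5 h, then lysed. Lysates co-incubated with the desthiobiotin-tagged probe (2 µM) for 18 h. Probe-labelled cysteines were identified and quantified proteome-wide for dose-dependent competition.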
# [5] = tested on: Pin1 Cys113; test: rdTOP-ABPP chemoproteomic cysteine profiling; format: cell-based; conditions: MDA-MB-231 cells, 5 μM, 2 h
# Procedure, shortened: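 MDA-MB-231 cells at 70% confluence treated 2 h with DMSO or 5 µM compound in serum-free medium. Lysed by sonication in PBS/0.1% Triton X-100; spun 100,000g, 30 min. Proteome (2 mg ml-1) labelled with 100 µM iodoacetamide-alkyne, 1 h RT. Clicked 1 h to biotin-acid-N3 (CuSO4/TBTA/TCEP). LC-MS/MS with cysteine modification +322.23688 Da; light/heavy ratios quantified.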
# [6] = tested on: radioresistant HeLa cells; test: Radiosensitization AlamarBlue viability assay; format: cell-based; conditions: 7.5 Gy IR
# Procedure, shortened: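 HeLa cells seeded at 200 per well. Treated with compound 16 h later, then given 7.5 Gy X-ray 1 h after treatment. AlamarBlue (10% final) added 3 days post-irradiation. Absorbance read at 570 nm, 600 nm reference, 4 days post-irradiation. Background taken from cell-free wells; % survival set against DMSO-treated, nonirradiated controls.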
# [7] = tested on: germinal center (GC) B cells; test: In vivo germinal center B cell evaluation; design: species or system mice; conditions: IP 40 mg kg^−1 on days 7 and 9 after NP-OVA immunization, day 11
# Procedure, shortened: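 WT mice immunised with NP-OVA and killed on day 11. Lymph node cells Fc-blocked with anti-CD16/32 (2 µg ml-1, 5–10 min), then stained 20–40 min with B220, FAS and CD38 antibodies. Germinal centre B cells gated as live/single B220+ CD38lo FAShi by flow cytometry. Two-tailed Student's t test.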
# [8] = tested on: WT PATU-8988T cells; test: 2D growth over time viability; format: cell-based; conditions: 1 μM, 6 and 8 days
# Procedure, shortened: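 PATU-8988T cells plated at 100 per well (other lines 500), with one plate per time point (days 0, 2, 4, 6, 8). Treated the day after plating with DMSO or compound and held at 37 °C, 5% CO2. Medium plus fresh compound replaced every 48 h. CellTiter-Glo luminescence read; day 0 read before treatment. Values divided by mean day 0 reading; n = 3 biological replicates.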
# [9] = tested on: PC3; test: 2D growth over time viability; format: cell-based; conditions: up to 8 days
# Procedure, shortened: (§1)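 Cells seeded at 500 per well (PATU-8988T: 100 per well) and dosed with test compound or DMSO the next day. Kept at 37 °C, 5% CO2, with medium and compound renewed every 48 h. One plate per time point (days 0, 2, 4, 6, 8); the day 0 plate was read before dosing. Viability measured by CellTiter-Glo luminescence.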
# [10] = tested on: Kuramochi; test: 2D growth over time viability; format: cell-based; conditions: up to 8 days
# Procedure, shortened: as §1
# [11] = tested on: NGP; test: 2D growth over time viability; format: cell-based; conditions: 2.5 μM after 8 days
# Procedure, shortened: as §1
# [12] = tested on: NBL-S; test: 2D growth over time viability; format: cell-based; conditions: 2.5 μM after 8 days
# Procedure, shortened: as §1
# [13] = tested on: PATU-8988T cells; test: Apoptosis analysis; format: cell-based
# Procedure, shortened: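 PATU-8988T cells treated in triplicate for 6 days with DMSO (0.1%), test compound (1.0 or 2.5 µM) or a non-covalent analogue (2.5 µM), with medium replaced on day 3. Staurosporine (1 µM, 4 h) served as positive control. Cleaved caspase 3 and Pin1 assessed by Western blot. AnnexinV-FITC/7-AAD FACS scored live, early and late apoptotic cells; mean with SD, n=3.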
# [14] = tested on: c-Myc protein levels; test: c-Myc protein level immunoblot; format: cell-based
# [15] = tested on: Mino B cells; test: RNA-seq differential expression; format: cell-based, human; conditions: 1 μM, 6 h
# Procedure, shortened: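 Mino cells grown in RPMI 1640 with 15% FBS and 1% penicillin/streptomycin at 37 °C, 5% CO2 in a humidified incubator.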
# [16] = tested on: Tg(dβh:MYCN;dβh:EGFP) zebrafish; test: Zebrafish MYCN neuroblastoma initiation model; format: in vivo; conditions: 25–100 μM in water
# Procedure, shortened: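 Three-day-old embryos placed five per well and exposed to DMSO or test compound in egg water. Live fish imaged for bright-field and EGFP fluorescence under identical conditions. EGFP-positive tissue area quantified from the images.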
# [17] = tested on: Th-MYCN mice tumors; test: Th-MYCN murine neuroblastoma model; format: in vivo
# Procedure, shortened: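 Tumours in TH-MYCN mice monitored weekly by palpation; mice with 4–5 mm tumours were enrolled. Groups received test compound at 40 mg kg-1 by oral gavage once or twice daily, or vehicle (5% NMP, 5% kolliphor, 20% DMSO) once daily. The twice-daily arm was capped at 56 doses. Tumour volume measured by 1 Tesla MRI under isoflurane with core temperature held at 37 °C. Two-tailed Student's t test.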
# [18] = tested on: PINN1, the worm Pin1 homolog; conditions: cited from earlier work
compound,measurement,setting,value
CC(C)(C)CN(C(=O)CCl)C1CCS(=O)(=O)C1 (stereo not shown) [Sulfopin],time to complete Pin1 engagement,"[1]; 1-μM treatment, PATU-8988T cells",≤ 4 h
same,concentration fully engaging Pin1,"[1]; HCT116 cells, 5 h",0.5 µM
same,concentration of maximal Pin1 engagement,"[1]; PATU-8988T and HCT116 cells, 5 h",0.5 to 1 µM
same,concentration fully engaging Pin1,"[1]; PATU-8988T cells, 5 h",1 µM
same,Pin1 engagement after 72 h,"[1]; PATU-8988T or HCT116 cells, 72 h",> 50%
same,half-life in mouse hepatic microsomes,[2],41 min
same,oral bioavailability (F%),[3],30%
same,Cmax,[3]; read-out: average cmax (peak concentration),11.5 µM
same,cysteines with dose-dependent competition (of 162 labeled by Sulfopin-DTB),[4],only Pin1 Cys113
same,"competition ratio R, Pin1 Cys113",[5],15
same,"competition ratio R, all other identified cysteines","[5]; 2,134 peptides",< 2.5
same,resensitization to irradiation,[6],significantly resensitized them to irradiation in a dose-dependent manner
same,proportion of GC B cells compared to vehicle,[7],1.34 fold
same,effect on cellular viability,[8],significant effect on cellular viability after 6 and 8 days
same,antiproliferative effect (growth over time),[9],only slight effects
same,antiproliferative effect (growth over time),[10],only slight effects
same,antiproliferative effect (growth over time),[11],significant viability effects
same,antiproliferative effect (growth over time),[12],significant viability effects
same,Pin1 protein levels,"[13]; 5 or 6 days, 1 μM, 2.5 μM, Western blot",Pin1 levels were not changed
same,induction of apoptosis,"[13]; treatments of up to 6 days, 1 and 2.5 μM",does not induce apoptosis
same,c-Myc protein levels,[14],increased c-Myc protein levels
same,number of genes significantly downregulated,[15],206
same,neuroblastoma-initiating hyperplasia,[16],significantly suppressed
same,toxicity in zebrafish embryos,[16],no evidence of toxicity was observed
same,average increase in survival,[17]; 40 mg kg^−1 BID oral gavage,28 days
same,mice with actual reduction in tumor size (MRI),"[17]; 40 mg kg^−1 BID, 7-day treatment, n = 6",five out of six
same,average increase in survival,[17]; 40 mg kg^−1 QD oral gavage,10 days
same,inhibition of PINN1 in Caenorhabditis elegans,[18],inhibited PINN1
